In ChEMBL document CHEMBL4513216, “Probing the Open Global Health Chemical Diversity Library for Multistage-Active Starting Points for Next-Generation Antimalarials” (ACS Infect Dis, 2020):

Test: Toxicity liver stage against HepG2, at 10uM
Type: cell-based
Parameters: test concentration 10 uM, cell line HepG2-A16-CD81EGFP
Conditions: human, HepG2-A16-CD81EGFP cells; read-out: INHIBITION
In short: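 Uninfected HepG2-A16-CD81EGFP cells, 3 × 10^3 per well, 1536-well, plated on prespotted compound at 10 μM final, parasite-free screening media added to match infected plates; puromycin 10 μM positive, DMSO 0.5% negative; run in parallel with 48 h PbLuc assay at 37 °C, 5% CO2; viability by CellTiter-Glo luminescence, normalized to controls.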

Row | SMILES | cytotoxicity at 10 µM
1 | FC(F)(F)c1ccccc1CN1CCOC[C@H](Oc2cccnc2)C1 | 4.3%
2 | O=C(NC[C@H]1OC[C@@H](NC2CCCCC2)[C@@H]1O)c1cccs1 | -2.36%
3 | COc1cccc(CN2CCCCCC2c2cccc(F)c2)c1O (stereo not given) | 5.02%
4 | COc1ccc2c(c1)C(=O)CC1(CCN(Cc3ccc(F)cc3)CC1)O2 | 16.6%
5 | CCOC(=O)C1CCN(C(=O)c2cnn(-c3ccccc3F)c2N)CC1 | 4.47%
6 | O=C(CC1CCCC1)NCCS(=O)(=O)N1CCN(c2ccccn2)CC1 | 0.766%
7 | Cc1ccc(S(=O)(=O)N2CCC(S(=O)(=O)c3nncn3C)CC2)cc1C | -6.9%
8 | CN(C)c1ccc2c(c1)CN(C(=O)c1ccnnc1)C2c1cnco1 (stereo not given) | 0.841%
9 | COC[C@H]1CCC[C@]12CN(S(=O)(=O)c1cccs1)CCO2 | -1.34%
10 | Cn1cc(C2CC(=O)NC23CCN(Cc2nccs2)CC3)cn1 (stereo not given) | 1.06%
11 | CNC(=O)[C@H]1C[C@@H]2CN(C(=O)c3occc3C)C[C@@H]2N1S(C)(=O)=O | -2.95%
12 | O=C(c1ccoc1)N1CCC2(C1)CN(c1ncc(F)cn1)C2 | -0.472%
13 | Cc1ccc(CN2CC[C@H]3OCC[C@@H](C(=O)NCC4CC4)[C@@H]3C2)o1 | 0.951%
14 | CCN1C[C@H]2CCN(C(=O)NC)CC[C@H]2S1(=O)=O | 4%
15 | CCn1cc(NS(=O)(=O)c2ccc(Br)s2)c(C(=O)NCC(C)C)n1 | 6.86%
16 | Cc1nn(C)c2c(N3CCC(C)CC3)nc(C3CC3)nc12 | 7.59%
17 | Cn1nc(C(=O)N2CCOCC2)cc1C(=O)Nc1ncc(Cl)cc1Cl | 12.5%
18 | O=C(c1ccc2c(c1)CCCC2)N1CCn2ncnc2C1 | -4.9%
19 | CN(C(=O)c1ccc(C#N)cc1)c1nnc(C2CCOC2)s1 (stereo not given) | 0.36%
20 | CCN(CC)C(=O)CN1CCCC1c1nc(C)c2c(n1)N(C)C(=O)CC2 (stereo not given) | 3.1%
21 | NC(=O)c1cc(CC2CCCN(Cc3cnccn3)CC2)ncn1 (stereo not given) | -3.97%
22 | CN1CCOC(c2cncc(CCC(N)=O)n2)C1 (stereo not given) | -2.86%

Row | SMILES | cytotoxicity at 10 µM
23 | O=C(Cc1cccc(O)c1)N1CCCC(O)(CN2CCCC2)CC1 (stereo not given) | -4.68%
24 | Cc1cc(O)nc(C2CCCN(CCO)C2)n1 (stereo not given) | -14.6%
25 | Cc1ccccc1-c1cncc(C2CCN(CC(=O)N(C)C)CC2)n1 | -12.5%
26 | Cn1ccc(C(=O)N2CCCC(Cc3cccc4cccnc34)C2)n1 (stereo not given) | -8.44%
27 | CS(=O)(=O)c1ccc(NC(=O)NCc2ccc(F)cc2)cn1 | 15.4%
28 | Cc1ccc2oc(N3CCN(CC(=O)NC(C)C)CC3)nc2c1 | -10.9%
29 | CCOc1ccc(NC(=O)c2oc(CC)cc2C)cc1CO | 2.05%
30 | CN1CCC(Nc2ccc(F)cc2OCC(F)(F)F)C1=O (stereo not given) | -0.898%
31 | Cn1cnc(S(=O)(=O)N2CCCCc3ccccc32)c1 | -4.62%
32 | CCCS(=O)(=O)NCc1ncc(C)c(OC)c1C | -12.9%
33 | O=C(Cc1cccs1)NCC(=O)Nc1cn[nH]c1 | 5.68%
34 | NC(=O)CC1CCN(C(=O)NCc2cccc(-n3cccn3)c2)CC1 | -2.45%
35 | CC(c1ncc(C(C)(C)C)o1)N1CCN(Cc2ccc(Cl)s2)CC1 (stereo not given) | -1.21%
36 | Cn1cc(C(=O)N2CCCN(c3cccnn3)CC2)c2ccccc21 | 4%
37 | CNC(=O)Cn1cc(Nc2cccc(F)c2C#N)cn1 | 6.64%
38 | CC(Cn1cccn1)C(=O)N1CCCN(Cc2cscn2)CC1 (stereo not given) | -13.2%
39 | O=C(NCCNC(=O)C1Cc2cc(F)ccc2O1)C1CCCCC1 (stereo not given) | 4.07%
40 | CC(C)N(C)CCNC(=O)N1CCN(Cc2ccon2)CC1 | -1.58%
41 | Cc1nnc(CN2CCC(c3nc4cc(Cl)ccc4o3)CC2)n1C | -3.49%
42 | CCc1cnc(CN(C)C2CCN(CC3CCC3)C2)o1 (stereo not given) | -5.99%
43 | OCC1CCCN1c1cc(NCCc2nccs2)ncn1 (stereo not given) | 4.58%
44 | Cc1cc(NC(=O)CN2CCCC2c2noc(C3CC3)n2)on1 (stereo not given) | 3.46%

Row | SMILES | cytotoxicity at 10 µM
45 | Cc1cnn(C2CCCN(C(=O)c3c(C)oc(C)c3C)C2)c1 (stereo not given) | 2.56%
46 | Cn1ccc(CNC(=O)N2CCC(C3(C)OCCO3)CC2)c1 | 3.15%
47 | Cc1cc(NCc2cccc(C#N)c2)ccc1C(N)=O | 10.1%
48 | COCCc1noc(CNC(C)(CO)C2CCCCC2)n1 (stereo not given) | 7.88%
49 | CN(CC(F)(F)F)C(=O)Cn1cc(NC(=O)C(C)(C)C)cn1 | 3.04%
50 | CC(O)CN1CCN(C(=O)c2cnn(-c3ccccc3F)c2)CC1 (stereo not given) | -6.81%
51 | CC(C)(C)C(=O)NCCC(=O)NC(C)(C)c1ccc2c(c1)OCCO2 | -1.22%
52 | CCOCC(=O)N1C[C@H]2CCC[C@@]2(COC)C1 | 0.419%
53 | CC(=O)N(C)Cc1ncn2c1CN(C(=O)C1CCCO1)CCC2 (stereo not given) | -101%
54 | Cn1cccc1C(=O)NCc1cn2c(n1)CN(c1ncccn1)CC2 | -109%
55 | O=C(c1ccnnc1)N1CCc2onc(Cn3cccn3)c2C1 | 0.529%
56 | Cc1ccc(CN2CCCn3c(nc(Cn4ccnc4)cc3=O)C2)s1 | 4.24%
57 | COCCN1CC(=O)c2sc(NCc3ccccc3)nc2C1 | -6.77%
58 | O=C(c1onc2ccccc12)N1CCC2(CCCNC2)C1 (stereo not given) | -1.05%
59 | c1ccc(-c2cc(CN3C[C@H]4CC[C@H]3C4)on2)cc1 | -5.33%
60 | Cc1nc(N2CCCC2C(=O)NCc2ccsc2)nc2ccccc12 (stereo not given) | 6.03%
61 | COc1ccccc1CN1C(=O)O[C@@H]2CN(CC3CC3)C[C@@H]21 | 1.35%
62 | CNc1ncc(CN(C)C(=O)CCc2[nH]nc3c2CCCC3)cn1 | 3.8%
63 | CN1C(=O)CC(C(=O)O)C12CCN(c1ccc3cccc(Cl)c3n1)CC2 (stereo not given) | 2.1%
64 | CCOc1ccccc1C(C(=O)O)N(C)Cc1nnc(C)o1 (stereo not given) | -9.77%
65 | COCCN(C)CCN1CC2(CCN(C3CCSC3)CC2)OC1=O (stereo not given) | -2.28%
66 | Cc1ccc2nc(CN3CCN(C4CCCC4)C(=O)C3)cc(O)c2c1 | -0.803%

Row | SMILES | cytotoxicity at 10 µM
67 | CC1(C)CNC(=O)c2nc(C3CCCN(S(C)(=O)=O)C3)[nH]c2C1 (stereo not given) | 0.611%
68 | O=C(c1ccc2ncsc2c1)N1CCC(C(=O)O)(n2cccn2)CC1 | 6.01%
69 | O=c1cc(N2CCOCC2)cnn1CCc1ccc(F)cc1 | 8.01%
70 | N#Cc1cccc(NC2CC(=O)N(Cc3cccc(F)c3)C2)n1 (stereo not given) | -94.2%
71 | CN(C)c1ncc(CN2CCCC(Nc3ccc4c(c3)OCCO4)C2)s1 (stereo not given) | 8.12%
72 | CN(C)C(=O)c1cn2cc(-c3ccccc3Cl)n(CC3CC3)c(=O)c2n1 | -1.43%
73 | CCc1ncc(CNCc2cccnc2N(C)C)cn1 | -2.62%
74 | COc1ccc2c(c1)CCN(Cc1cscn1)CC2 | 0.0869%
75 | O=C(c1cnc2ccccn12)N1CCCC(c2ccn[nH]2)C1 (stereo not given) | -5.28%
76 | COCCN1CCC(CN(C)c2ncnc3c2c(C)nn3C)C1 (stereo not given) | -5.16%
77 | COc1cccc2c1OCC(C(=O)N1CCN(S(=O)(=O)N(C)C)CC1)C2 (stereo not given) | 3.47%
78 | Cc1nc2c(c(NCCNC(=O)C(C)C)n1)Cc1ccccc1OC2 | 4.74%
79 | COc1cc(Oc2ccc(C(N)=O)cn2)ccc1CN1CCCC1 | -0.398%
80 | Cc1cnn(C2(C(=O)O)CCN(Cc3oc4ccccc4c3C)CC2)c1 | -5.87%
81 | CNc1nc(CNC(=O)Nc2cccc(CN(C)C)c2)cs1 | -8.04%
82 | CCOc1ccc(Cl)c(C(=O)NCCC(=O)Nc2ccncc2)n1 | -13.9%
83 | Cc1nccn1C1CCCN(C(=O)c2cccc(OCC(N)=O)c2)C1 (stereo not given) | -13%
84 | CN(C)c1cc(CNC(=O)Nc2nccs2)ccn1 | 2.3%
85 | Cc1nccc(CNc2cc(N3CCCC3CO)ncn2)n1 (stereo not given) | -14%
86 | CCN1CCC(NC(=O)CN2CCc3c(ncn3C3CC3)C2)CC1 | -4.8%
87 | CNC(=O)c1ccc(C(=O)N2CCC(Nc3cccnn3)CC2)cn1 | -19.4%
88 | CC(=O)Nc1nc(C(=O)N2CCCCC2Cn2cc(C)cn2)cs1 (stereo not given) | -17.1%

Row | SMILES | cytotoxicity at 10 µM
89 | CC1CN(C(=O)CN(Cc2ccccc2Cl)C2CCCC2)CCO1 (stereo not given) | -5.65%
90 | CC(=O)N(Cc1noc(C)n1)C1CCN(Cc2cnc(C)s2)C1 (stereo not given) | -9.65%
91 | CCc1nnsc1C(=O)N1CCCN(Cc2ccc(F)cc2)CC1 | -3.69%
92 | Cc1cnn(C2CN(Cc3nc(-c4ccco4)no3)C2)c1 | -14.6%
93 | Cc1cnn(CC2CCCCN2CCn2cncn2)c1 (stereo not given) | 6.26%
94 | Cn1ccc(C(=O)NCc2ccc(N3CCCC3)nc2)cc1=O | 0.12%
95 | Fc1cccc(-c2nc(CN3CCOC(Cn4cccn4)C3)co2)c1 (stereo not given) | -5.6%
96 | c1ccc(-n2ncc(CN3CCCC3Cn3cccn3)n2)cc1 (stereo not given) | -2.73%
97 | COc1ccc(C(=O)N(C)Cc2nnc3ccccn23)c(OC)c1 | -3.03%
98 | CNC(=O)c1ccc(CN2CCC(N(C)Cc3noc(C)n3)C2)cc1 (stereo not given) | 5.56%
99 | CNCc1ccc(OCc2ccc3c(c2)OCCO3)cc1 | 1.61%
100 | CCCn1nc(C)c(-c2cncn2CCN(C)C2CCCC2)c1C | 4.16%
101 | CC(C)CNC(=O)[C@H]1CCS(=O)(=O)[C@@H]2CN(Cc3ccc(F)cc3)C[C@H]12 | 1.26%
102 | COc1ncnc2c1CCN(Cc1cccs1)CC2 | 8.55%
103 | Cc1csc(CN2CC[C@H]3C[C@H](c4nc(C)no4)O[C@@H]3C2)n1 | -3.35%
104 | O=C([C@H]1COC[C@H]2CN(c3ncc(F)cn3)C[C@H]21)N1CCOCC1 | -5.58%
105 | CCc1ncnc2c1CCN(C(=O)c1ccccn1)CC2 | 2.43%
106 | Cc1ccc(NC(=O)c2nc3c(s2)CCCN3C(=O)C2CC2)cn1 | 10.5%
107 | O=C(NC1CC1)N1CCOCC2(CCN(Cc3cccs3)C2)C1 (stereo not given) | -2.6%
108 | CS(=O)(=O)N1CCC2(CC1)NCCn1c(-c3ccccc3)cnc12 | 3.61%
109 | CN(C)C(=O)[C@H]1C[C@@H]2CCN(C3CCOCC3)C[C@@H]2O1 | -3.01%
110 | Cc1ccc(N2CCC3(CCN(C(=O)c4ccoc4)CC3)CC2)nn1 | -0.355%
